Fewer inactive variants are shown than the library holds.
B1: tRNA (parent)
chain: GUUCCGUUGGCGUAAUGGUAACGCGUCUCCCUCCUAAGGAGAAGACUGCGGGUUCGAGUCCCGUACGGAACG

Variants of: B1
Assay: yeast fitness relative to wild type (ratio to wild type); higher = fitter; tRNA-Arg(CCU), competitive growth, 37 C, YPD
How it was run: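 Start and end populations of a pooled competition were compared by 100-nucleotide paired-end sequencing of gene amplicons. The Saccharomyces cerevisiae strains carried tRNA-Arg(CCU) gene variants at the native genomic locus, synthesised with a 3% per-site mutation rate at 69 sites, and competed in YPD at 37°C for 24 hours in six parallel replicates. Darwinian fitness relative to wild type was based on the change in genotype frequencies. Genotypes required ≥ 100 starting reads, and estimates < 0.5 were set to 0.5.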

Row | Variant | yeast fitness
1 | G23A A45C | 0.846
2 | G23A A45U | 0.674
3 | C22U C49G U53A G63C | 0.609
4 | G23A A69C | 0.793
5 | G23A A69U | 0.726
6 | C22U G25A G41A C46A A69C | 0.599
7 | C22U C55G A70C | 0.558
8 | G23A C33G | ≤ 0.5
9 | G23A C33U | 0.547
10 | C22U U59A | 0.705
11 | G23A G38A A69C | ≤ 0.5
12 | C22U G23C C24A C49U C62U A69C | 0.683
13 | C22U U26A C29U A43C G52C U53A | ≤ 0.5
14 | G23A A40U | 0.842
15 | G23A C27A | 0.821
16 | C22U C61A C62U | 0.586
17 | C22U C30U C55G | ≤ 0.5
18 | C22U U28C | 0.736
19 | C22U U35C C49U U53A | ≤ 0.5
20 | C22U C30U C49G | 0.556
21 | C22U U47G U59A | ≤ 0.5

Row | Variant | yeast fitness
22 | C22U C33G C34A A43C A65U | ≤ 0.5
23 | C22U C34G G39A | ≤ 0.5
24 | G23A C30G A65U | ≤ 0.5
25 | C22U C46A C66U | ≤ 0.5
26 | C22U G25A G41C U54G C61U | ≤ 0.5
27 | G23A C33U A69U | ≤ 0.5
28 | C22U U35C C49U | ≤ 0.5
29 | C22U G44A | 0.865
30 | C22U G68U | 0.845
31 | G23A C29G A45U C60G C61U A69G | 0.59
32 | G23A C27U C34U A45C A65C | 0.532
33 | C22U G25A C33U A42C | ≤ 0.5
34 | C22U G38C G41C A65G | ≤ 0.5
35 | C22U G23A C66G G67A | ≤ 0.5
36 | G23A C30U C55A G68C | ≤ 0.5
37 | G23A C30G A69U | ≤ 0.5
38 | C22U C31U | 0.94
39 | C22U C31G | 0.834
40 | C22U G56C C60A C62G | 0.523
41 | G23A C29G A65G | ≤ 0.5
42 | G23A G38A G39C G50A G56C | ≤ 0.5

Row | Variant | yeast fitness
43 | C22U G23A C61A | 0.58
44 | G23A C29G A45U C46U C60G C61U A69G | ≤ 0.5
45 | G23A C29U C30A | 0.565
46 | C22U G39A | 0.693
47 | C22U G39C | 0.731
48 | C22U G38C | 0.747
49 | C22U U28A C34G G38A G51A | ≤ 0.5
50 | G23A C33G U35G C60U C62G A69U | ≤ 0.5
51 | C22U C60G A70G | ≤ 0.5
52 | G23A C29A C31G | 0.664
53 | C22U C31G U35A C49U C66U G67A | ≤ 0.5
54 | G23A C24G U32G | 0.609
55 | G23A G39C A40U G68A | ≤ 0.5
56 | C22U U28C C61A C62U | ≤ 0.5
57 | G23A C30U G48A C55A | ≤ 0.5
58 | G23A C30A A43U | ≤ 0.5
59 | G23A C30G C33G A36U C46G C55G | 0.589
60 | C22U U28C C29G C33A | ≤ 0.5
61 | G23A G44C C61G | ≤ 0.5
62 | C22U U32G C34U A40G A70U | 0.563
63 | G23A C55U G63C | ≤ 0.5

Row | Variant | yeast fitness
64 | C22U U26C A37C G41C | ≤ 0.5
65 | C22U G38A C55U G68C | ≤ 0.5
66 | G23A C30U C55U G67C | ≤ 0.5
67 | G23A C30A G51A | 0.562
68 | C22U G51C G67A | 0.604
69 | C22U C31G G51C C62A | ≤ 0.5
70 | C22U U32C C46U U54G | 0.593
71 | C22U C34U C55U | 0.586
72 | C22U G63A A70C | 0.508
73 | G23A C27G C29U G56A | ≤ 0.5
74 | G23A C30A A37G | ≤ 0.5
75 | C22U G23C | 0.722
76 | C22U G23A | 0.591
77 | G23A A37G | 0.57
78 | G23A C24U G38C A70C | ≤ 0.5
79 | C22U C46A | 0.975
80 | C22U C46U | 0.995
81 | C22U C46G | 0.835
82 | G23A C30G C33G A36U C46G C55G C61U | 0.567
83 | G23A C29G C55A | 0.536
84 | C22U U32A C34U C66U | ≤ 0.5
